This is an account of results in ChEMBL document CHEMBL1142588, “Communesins G and H, new alkaloids from the psychrotolerant fungus Penicillium rivulum” (J Nat Prod, 2005).

In one data set the test system is Poliovirus 1. The data set is described as follows: Antiviral activity against Poliovirus type 1 infected in african green monkey BS-C-1 cells. The class given is functional, organism-based. An outline of the steps: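 Poliovirus type 1 (Pfizer vaccine strain) infecting African green monkey kidney BSC-1 cells; scored for inhibition of the virus and for alteration of the host cells.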

In a further data set the test system is P388. Description: Cytotoxicity against mouse P388 cells. The class given is functional. The settings on record: read-out: ID50 (the source's name).
The subject of data set [1] is Trichophyton mentagrophytes. Description: Antifungal activity against Trichophyton mentagrophytes assessed as inhibition zone at 1 mg/mL by paper disk assay. The data set is classed as functional, organism-based. An outline of the steps: (§1)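 Paper disk diffusion; 30 μL of a 1 mg/mL compound solution applied per disk; read-out as zone of inhibition. Panel run in parallel: bacteria E. coli, B. subtilis, P. aeruginosa; fungi C. albicans, T. mentagrophytes, A. resinae.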

The subject of the next data set is Candida albicans. The data set is described as follows: Antifungal activity against Candida albicans assessed as inhibition zone at 1 mg/mL by paper disk assay. The data set is classed as functional, organism-based. In short, it runs like this: as §1
In the next data set the test system is Amorphotheca resinae. The data set is described as follows: Antifungal activity against Amorphotheca resinae assessed as inhibition zone at 1 mg/mL by paper disk assay. The data set is classed as functional, organism-based. An outline of the steps: as §1
For a further data set, the system named is Pseudomonas aeruginosa. The data set is described as follows: Antibacterial activity against Pseudomonas aeruginosa assessed as inhibition zone at 1 mg/mL by paper disk assay. The class given is functional, organism-based. An outline of the steps: as §1
In a further data set the test system is Human alphaherpesvirus 1. The data set is described as follows: Antiviral activity against herpes simplex virus type 1 ATCC VR 733 infected in african green monkey BS-C-1 cells. The class given is functional, organism-based. An outline of the steps:
(§2)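 BSC-1 African green monkey kidney cells infected with Herpes simplex type 1 virus (ATCC VR 733); scored for inhibition of virus and for alteration of the host cells.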

The test system of a further data set is Escherichia coli. The data set is described as follows: Antibacterial activity against Escherichia coli assessed as inhibition zone at 1 mg/mL by paper disk assay. The class given is functional, organism-based. In short, it runs like this: as §1
Data set [2] in a line: Cytotoxicity against african green monkey BS-C-1 cells. The class given is cell-based. The settings on record: chlorocebus aethiops, bsc-1. An outline of the steps:
as §2

The subject of the next data set is Bacillus subtilis. Description: Antibacterial activity against Bacillus subtilis assessed as inhibition zone at 1 mg/mL by paper disk assay. The data set is classed as functional, organism-based. In short, it runs like this: as §1

Calls of active or inactive are those of the source. The rule behind the calls is not given here.

Take `CCC(=O)N1CC[C@]23c4ccccc4N[C@H]4N(C)c5cccc6c5[C@]42CCN([C@H]6[C@@H]2OC2(C)C)[C@H]13` [COMMUNESIN G]: the result (in the data set with Poliovirus 1; in data set [1]; in the data set on Candida albicans; in the data set on Amorphotheca resinae; in the data set with Pseudomonas aeruginosa; in the data set with Human alphaherpesvirus 1) was inactive. Moreover, the result in the data set with Escherichia coli and with Bacillus subtilis was inactive. The IC50 with P388 is > 12.5 µg/mL. The Activity result in data set [2] is listed as “Non-toxic”.

In the case of `CCCC(=O)N1CC[C@]23c4ccccc4N[C@H]4N(C)c5cccc6c5[C@]42CCN([C@H]6[C@@H]2OC2(C)C)[C@H]13` [COMMUNESIN H], the result (in the data set with Poliovirus 1; in [1]; in the data set on Candida albicans; in the data set with Amorphotheca resinae; in the data set on Pseudomonas aeruginosa; in the data set on Human alphaherpesvirus 1) was inactive. The outcome with Escherichia coli and in the data set on Bacillus subtilis was inactive. For the same compound, the IC50 in the data set with P388 is > 12.5 µg/mL. Further, the Activity entry in [2] is reported as “Non-toxic”.
